What was measured:
HCT-116 = test: Cytotoxicity against human HCT116 cells after 96 hrs by WST8 assay; settings: HCT-116, 96 h
[1] = target: RAC-alpha serine/threonine-protein kinase (Homo sapiens, UniProt P31749); test: Inhibition of recombinant AKT1 by IMAP assay
Method in brief: (§1)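 Recombinant enzyme mixed with test compound and substrate peptide/ATP solution, incubated 90 min at 30 °C; enzyme quantity, ATP, substrate and cation set per kinase. IMAP reagent then added for 5 min at room temperature, and peptide phosphorylation quantified by fluorescence polarization.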

[2] = target: Fibroblast growth factor receptor 2 (Homo sapiens, UniProt P21802); test: Inhibition of recombinant FGFR2 by TR-FRET assay
Fibroblast growth factor receptor 2, sequence (P21802 whole entry): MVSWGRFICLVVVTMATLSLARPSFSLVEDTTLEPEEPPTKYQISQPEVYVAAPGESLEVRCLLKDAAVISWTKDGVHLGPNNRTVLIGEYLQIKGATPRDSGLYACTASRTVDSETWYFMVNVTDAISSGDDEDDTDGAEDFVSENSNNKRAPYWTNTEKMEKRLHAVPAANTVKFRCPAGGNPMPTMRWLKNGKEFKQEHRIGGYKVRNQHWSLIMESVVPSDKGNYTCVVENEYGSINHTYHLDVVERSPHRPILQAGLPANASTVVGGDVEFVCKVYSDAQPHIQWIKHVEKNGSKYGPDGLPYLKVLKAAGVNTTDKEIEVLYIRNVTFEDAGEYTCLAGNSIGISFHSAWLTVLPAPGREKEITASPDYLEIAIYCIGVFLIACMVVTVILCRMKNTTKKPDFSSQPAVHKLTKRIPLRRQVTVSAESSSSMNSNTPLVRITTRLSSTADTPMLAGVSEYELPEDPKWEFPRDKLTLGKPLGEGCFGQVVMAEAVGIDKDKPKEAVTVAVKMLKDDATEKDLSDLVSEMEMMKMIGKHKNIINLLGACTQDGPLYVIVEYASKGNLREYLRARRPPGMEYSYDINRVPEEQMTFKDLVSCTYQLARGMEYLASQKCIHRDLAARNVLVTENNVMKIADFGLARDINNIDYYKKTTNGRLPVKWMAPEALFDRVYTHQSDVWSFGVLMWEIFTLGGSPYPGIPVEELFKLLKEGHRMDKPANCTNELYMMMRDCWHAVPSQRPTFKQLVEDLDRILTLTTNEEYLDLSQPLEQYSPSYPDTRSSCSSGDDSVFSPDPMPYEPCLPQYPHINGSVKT
Method in brief: (§2)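 Recombinant tyrosine kinase incubated with test compound and substrate peptide/ATP for 90 min at 30 °C; enzyme amount, ATP level, substrate and cation vary by kinase. Reaction stopped, then TR-FRET reagent with europium-labelled anti-phospho-substrate antibody added for 5 min at room temperature; substrate phosphorylation read as time-resolved fluorescence.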

NCI-H460 = test: Cytotoxicity against human NCI-H460 cells after 96 hrs by WST8 assay; settings: NCI-H460, 96 h
HUVEC [3] = test: Inhibition of ECGS-induced proliferation of HUVEC after 96 hrs by WST8 assay; settings: Homo sapiens
WiDr = test: Cytotoxicity against human WiDr cells after 96 hrs by WST8 assay
[4] = target: Protein kinase C alpha type (Homo sapiens, UniProt P17252); test: Inhibition of recombinant PKCalpha by IMAP assay; method in brief: as §1
[5] = target: Hepatocyte growth factor receptor (Homo sapiens, UniProt P08581); test: Inhibition of recombinant c-Met by TR-FRET assay
HUVEC [6] = test: Inhibition of HGF-induced proliferation of HUVEC after 96 hrs by WST8 assay; settings: Homo sapiens
Aurora kinase A = target: T1, Aurora kinase A (Homo sapiens, UniProt O14965); test: Inhibition of recombinant Aurora A by IMAP assay; method in brief: as §1
T1 sequence (O14965 whole entry): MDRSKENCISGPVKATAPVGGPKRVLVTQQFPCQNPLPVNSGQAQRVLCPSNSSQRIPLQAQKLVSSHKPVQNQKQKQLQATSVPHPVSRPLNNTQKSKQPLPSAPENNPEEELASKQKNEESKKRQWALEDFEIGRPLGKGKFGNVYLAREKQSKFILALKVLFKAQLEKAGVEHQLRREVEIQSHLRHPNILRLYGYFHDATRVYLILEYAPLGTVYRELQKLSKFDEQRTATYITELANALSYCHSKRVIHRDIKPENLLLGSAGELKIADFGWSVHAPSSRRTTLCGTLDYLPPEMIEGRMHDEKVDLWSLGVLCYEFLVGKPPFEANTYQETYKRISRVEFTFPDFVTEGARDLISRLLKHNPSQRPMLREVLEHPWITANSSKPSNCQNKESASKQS

PC-3 = test: Cytotoxicity against human PC3 cells after 96 hrs by WST8 assay; settings: PC-3, 96 h
[7] = target: Mast/stem cell growth factor receptor Kit (Homo sapiens, UniProt P10721); test: Inhibition of recombinant Kit by TR-FRET assay; method in brief: as §2
Mast/stem cell growth factor receptor Kit, sequence (P10721 whole entry): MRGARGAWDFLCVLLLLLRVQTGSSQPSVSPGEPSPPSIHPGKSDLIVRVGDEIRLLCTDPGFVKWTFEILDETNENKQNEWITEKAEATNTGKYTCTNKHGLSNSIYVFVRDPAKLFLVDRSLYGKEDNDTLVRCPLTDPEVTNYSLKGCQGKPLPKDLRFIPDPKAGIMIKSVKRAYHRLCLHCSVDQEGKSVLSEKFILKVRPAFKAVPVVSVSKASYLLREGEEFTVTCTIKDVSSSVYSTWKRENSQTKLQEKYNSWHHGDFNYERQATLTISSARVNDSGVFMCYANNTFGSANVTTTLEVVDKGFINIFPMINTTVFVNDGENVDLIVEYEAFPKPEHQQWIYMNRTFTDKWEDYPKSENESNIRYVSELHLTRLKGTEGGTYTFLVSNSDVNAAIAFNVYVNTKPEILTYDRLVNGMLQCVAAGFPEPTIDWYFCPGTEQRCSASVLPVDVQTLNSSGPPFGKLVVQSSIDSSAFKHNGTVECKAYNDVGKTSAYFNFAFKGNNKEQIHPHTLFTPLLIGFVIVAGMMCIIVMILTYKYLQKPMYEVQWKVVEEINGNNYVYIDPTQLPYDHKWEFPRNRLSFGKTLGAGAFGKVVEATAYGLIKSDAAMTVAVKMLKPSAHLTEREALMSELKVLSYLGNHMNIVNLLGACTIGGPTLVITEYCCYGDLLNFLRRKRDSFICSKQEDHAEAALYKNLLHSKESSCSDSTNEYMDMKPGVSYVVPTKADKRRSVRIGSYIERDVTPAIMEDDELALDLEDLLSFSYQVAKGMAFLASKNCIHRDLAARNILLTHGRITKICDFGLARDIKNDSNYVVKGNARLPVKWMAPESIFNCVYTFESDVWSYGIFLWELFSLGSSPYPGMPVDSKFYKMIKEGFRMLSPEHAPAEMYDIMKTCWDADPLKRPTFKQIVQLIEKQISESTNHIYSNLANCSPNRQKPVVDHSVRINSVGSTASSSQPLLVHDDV

ASPC1 = test: Cytotoxicity against human AsPC1 cells after 96 hrs by WST8 assay; settings: ASPC1, 96 h
[8] = target: T2, Receptor-type tyrosine-protein kinase FLT3 (Homo sapiens, UniProt P36888); test: Inhibition of recombinant Flt3 by TR-FRET assay; method in brief: as §2
T2 sequence (P36888 whole entry): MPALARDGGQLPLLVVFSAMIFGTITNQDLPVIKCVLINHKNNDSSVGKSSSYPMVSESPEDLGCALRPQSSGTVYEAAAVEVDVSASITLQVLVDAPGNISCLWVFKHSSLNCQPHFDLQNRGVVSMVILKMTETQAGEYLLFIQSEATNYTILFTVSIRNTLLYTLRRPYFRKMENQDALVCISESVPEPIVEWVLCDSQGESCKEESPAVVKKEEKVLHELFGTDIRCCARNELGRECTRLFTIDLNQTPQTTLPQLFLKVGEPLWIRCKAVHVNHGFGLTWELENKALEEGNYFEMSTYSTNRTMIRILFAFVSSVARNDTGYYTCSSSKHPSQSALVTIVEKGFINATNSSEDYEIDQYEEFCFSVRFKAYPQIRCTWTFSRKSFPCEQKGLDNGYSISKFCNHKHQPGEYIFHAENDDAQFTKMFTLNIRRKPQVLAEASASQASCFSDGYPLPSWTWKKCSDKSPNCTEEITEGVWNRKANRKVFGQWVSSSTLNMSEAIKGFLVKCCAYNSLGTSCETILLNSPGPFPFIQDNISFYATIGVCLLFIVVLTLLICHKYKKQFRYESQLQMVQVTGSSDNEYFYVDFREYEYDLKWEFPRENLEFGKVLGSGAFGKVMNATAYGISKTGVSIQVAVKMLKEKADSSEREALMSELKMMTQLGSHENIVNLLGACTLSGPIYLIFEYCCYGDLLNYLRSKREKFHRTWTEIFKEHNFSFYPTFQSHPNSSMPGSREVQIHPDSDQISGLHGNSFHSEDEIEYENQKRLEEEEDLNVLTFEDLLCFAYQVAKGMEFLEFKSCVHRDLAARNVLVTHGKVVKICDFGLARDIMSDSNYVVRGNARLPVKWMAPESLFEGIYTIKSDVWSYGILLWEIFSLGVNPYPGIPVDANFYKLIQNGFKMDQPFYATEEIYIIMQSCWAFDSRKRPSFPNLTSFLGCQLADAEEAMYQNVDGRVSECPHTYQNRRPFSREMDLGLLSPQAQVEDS

[9] = target: Protein-tyrosine kinase 6 (Homo sapiens, UniProt Q13882); test: Inhibition of recombinant BRK by TR-FRET assay; method in brief: as §2
Protein-tyrosine kinase 6, sequence (Q13882 whole entry): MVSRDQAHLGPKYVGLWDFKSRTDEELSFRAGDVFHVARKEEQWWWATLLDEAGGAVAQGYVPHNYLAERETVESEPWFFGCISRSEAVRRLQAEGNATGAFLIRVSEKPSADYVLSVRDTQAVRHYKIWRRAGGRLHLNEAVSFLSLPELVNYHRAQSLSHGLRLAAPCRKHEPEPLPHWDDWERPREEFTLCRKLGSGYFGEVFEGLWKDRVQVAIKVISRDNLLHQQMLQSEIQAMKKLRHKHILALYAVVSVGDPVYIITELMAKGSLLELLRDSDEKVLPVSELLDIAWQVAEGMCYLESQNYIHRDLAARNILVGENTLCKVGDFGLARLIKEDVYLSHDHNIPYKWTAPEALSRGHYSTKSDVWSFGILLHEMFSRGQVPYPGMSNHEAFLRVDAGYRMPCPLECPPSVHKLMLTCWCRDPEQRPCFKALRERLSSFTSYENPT

Ephrin type-A receptor 2 = Ephrin type-A receptor 2 (Homo sapiens, UniProt P29317); test: Inhibition of recombinant EphA2 by TR-FRET assay; method in brief: as §2
Ephrin type-A receptor 2, sequence (P29317 whole entry): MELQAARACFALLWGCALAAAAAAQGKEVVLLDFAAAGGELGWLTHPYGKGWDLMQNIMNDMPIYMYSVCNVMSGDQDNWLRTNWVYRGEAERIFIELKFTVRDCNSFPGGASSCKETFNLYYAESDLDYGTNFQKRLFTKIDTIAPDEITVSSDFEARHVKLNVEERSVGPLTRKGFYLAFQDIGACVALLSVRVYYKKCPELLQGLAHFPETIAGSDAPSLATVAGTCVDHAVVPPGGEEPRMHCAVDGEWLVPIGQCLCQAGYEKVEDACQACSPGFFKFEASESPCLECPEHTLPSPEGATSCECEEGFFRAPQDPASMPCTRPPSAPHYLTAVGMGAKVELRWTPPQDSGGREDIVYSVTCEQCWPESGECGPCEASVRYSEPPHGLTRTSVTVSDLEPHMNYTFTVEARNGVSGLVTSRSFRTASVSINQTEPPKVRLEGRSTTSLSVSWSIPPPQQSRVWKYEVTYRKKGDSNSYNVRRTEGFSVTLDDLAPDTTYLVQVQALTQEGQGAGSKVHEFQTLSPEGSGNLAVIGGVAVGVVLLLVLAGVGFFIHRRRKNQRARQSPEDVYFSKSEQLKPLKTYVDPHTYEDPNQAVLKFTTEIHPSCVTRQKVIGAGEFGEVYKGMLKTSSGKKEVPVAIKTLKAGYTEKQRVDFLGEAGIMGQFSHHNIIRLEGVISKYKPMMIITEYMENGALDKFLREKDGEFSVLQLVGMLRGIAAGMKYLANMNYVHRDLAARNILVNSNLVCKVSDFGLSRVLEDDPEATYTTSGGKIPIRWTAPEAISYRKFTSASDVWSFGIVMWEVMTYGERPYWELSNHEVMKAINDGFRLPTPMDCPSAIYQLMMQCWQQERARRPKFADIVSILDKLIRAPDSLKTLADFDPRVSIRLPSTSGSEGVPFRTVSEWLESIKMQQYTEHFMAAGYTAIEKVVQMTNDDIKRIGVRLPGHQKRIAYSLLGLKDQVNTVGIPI

[10] = target: Macrophage-stimulating protein receptor (Homo sapiens, UniProt Q04912); test: Inhibition of recombinant RON by TR-FRET assay; method in brief: as §2
Macrophage-stimulating protein receptor, sequence (Q04912 25-304 limits assumed): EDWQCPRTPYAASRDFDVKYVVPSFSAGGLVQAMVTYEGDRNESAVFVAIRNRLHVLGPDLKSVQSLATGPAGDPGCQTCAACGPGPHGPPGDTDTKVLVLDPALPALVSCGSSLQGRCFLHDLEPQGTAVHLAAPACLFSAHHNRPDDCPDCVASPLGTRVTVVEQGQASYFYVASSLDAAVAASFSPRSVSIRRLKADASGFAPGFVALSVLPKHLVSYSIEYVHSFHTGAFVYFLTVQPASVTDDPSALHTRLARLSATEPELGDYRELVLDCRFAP
Macrophage-stimulating protein receptor, sequence (Q04912 310-1400 limits assumed): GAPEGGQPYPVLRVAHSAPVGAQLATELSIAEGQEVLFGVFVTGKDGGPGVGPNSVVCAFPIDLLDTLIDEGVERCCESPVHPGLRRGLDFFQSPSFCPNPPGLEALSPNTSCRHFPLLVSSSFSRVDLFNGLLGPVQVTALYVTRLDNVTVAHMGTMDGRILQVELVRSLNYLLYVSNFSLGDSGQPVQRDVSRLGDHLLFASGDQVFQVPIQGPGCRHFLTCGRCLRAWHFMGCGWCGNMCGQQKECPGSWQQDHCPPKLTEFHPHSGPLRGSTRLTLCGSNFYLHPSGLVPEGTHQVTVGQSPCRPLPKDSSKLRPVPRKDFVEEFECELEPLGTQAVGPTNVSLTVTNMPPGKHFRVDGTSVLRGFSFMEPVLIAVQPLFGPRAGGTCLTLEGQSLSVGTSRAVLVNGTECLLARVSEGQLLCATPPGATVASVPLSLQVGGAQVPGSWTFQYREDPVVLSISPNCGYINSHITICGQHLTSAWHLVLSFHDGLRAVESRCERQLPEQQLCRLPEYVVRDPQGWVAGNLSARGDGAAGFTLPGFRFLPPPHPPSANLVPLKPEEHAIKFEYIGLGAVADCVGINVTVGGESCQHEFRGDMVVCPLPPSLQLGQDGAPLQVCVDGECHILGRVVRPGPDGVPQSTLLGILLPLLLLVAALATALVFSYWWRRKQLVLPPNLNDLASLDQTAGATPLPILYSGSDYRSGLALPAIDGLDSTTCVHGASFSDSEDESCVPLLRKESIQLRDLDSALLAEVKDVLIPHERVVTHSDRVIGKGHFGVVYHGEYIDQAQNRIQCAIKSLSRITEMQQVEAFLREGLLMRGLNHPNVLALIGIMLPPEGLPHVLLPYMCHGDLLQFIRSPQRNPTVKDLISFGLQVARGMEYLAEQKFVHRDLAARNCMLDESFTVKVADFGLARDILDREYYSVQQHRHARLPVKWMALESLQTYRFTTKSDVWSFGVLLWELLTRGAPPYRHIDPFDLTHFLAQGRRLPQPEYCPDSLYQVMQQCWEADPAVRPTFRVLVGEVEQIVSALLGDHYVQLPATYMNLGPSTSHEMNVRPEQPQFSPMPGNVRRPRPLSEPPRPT

MKN-45 = test: Cytotoxicity against human MKN45 cells after 96 hrs by WST8 assay; format: functional, cell-based; settings: MKN-45, 96 h
Method in brief: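 Tumour cells exposed to a range of compound concentrations for 96 h; cytotoxicity read with WST-8 cell counting kit.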

HUVEC [11] = test: Inhibition of VEGF-induced proliferation of HUVEC after 96 hrs by WST8 assay; settings: Homo sapiens
DU-145 = test: Cytotoxicity against human DU145 cells after 96 hrs by WST8 assay; settings: DU-145, 96 h
COLO 205 = test: Cytotoxicity against human COLO205 cells after 96 hrs by WST8 assay; settings: COLO 205, 96 h
Insulin receptor = Insulin receptor (Homo sapiens, UniProt P06213); test: Inhibition of recombinant InsR by TR-FRET assay
Calu-6 = test: Cytotoxicity against human Calu6 cells after 96 hrs by WST8 assay; settings: Calu-6, 96 h
CAPAN-1 = test: Cytotoxicity against human Capan1 cells after 96 hrs by WST8 assay; settings: CAPAN-1, 96 h
[12] = target: Cyclin-dependent kinase 2 (Homo sapiens, UniProt P24941); test: Inhibition of recombinant CDK2 by IMAP assay; method in brief: as §1

RAC-alpha serine/threonine-protein kinase, sequence (P31749 whole entry): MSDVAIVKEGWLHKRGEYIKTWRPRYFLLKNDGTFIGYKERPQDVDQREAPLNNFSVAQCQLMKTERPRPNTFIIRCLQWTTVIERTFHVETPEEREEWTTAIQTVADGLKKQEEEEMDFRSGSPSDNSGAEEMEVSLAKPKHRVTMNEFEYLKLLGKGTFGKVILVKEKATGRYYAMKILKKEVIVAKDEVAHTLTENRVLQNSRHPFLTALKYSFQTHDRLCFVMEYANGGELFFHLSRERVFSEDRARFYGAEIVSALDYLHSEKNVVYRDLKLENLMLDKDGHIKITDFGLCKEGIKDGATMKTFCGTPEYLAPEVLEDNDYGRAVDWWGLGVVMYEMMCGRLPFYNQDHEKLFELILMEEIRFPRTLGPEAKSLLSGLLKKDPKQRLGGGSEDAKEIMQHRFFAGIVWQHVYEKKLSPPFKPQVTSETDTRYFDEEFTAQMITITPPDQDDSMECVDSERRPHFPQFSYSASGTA

SMILES: C[C@@H](Oc1ccc2ncc(C3CC3C(N)=O)cc2c1)c1c(Cl)ccc(F)c1Cl (stereo not given in full)
- IC50 (HCT-116): > 1 µM
- IC50 [1]: > 50 µM
- IC50 [2]: 12 µM
- IC50 (NCI-H460): > 1 µM
- IC50 (HUVEC [3]): 9.9 µM
- IC50 (WiDr): > 1 µM
- IC50 [4]: > 50 µM
- IC50 [5]: 0.0093 µM
- IC50 (HUVEC [6]): 0.3 µM
- IC50 (Aurora kinase A): 22 µM
- IC50 (PC-3): > 1 µM
- IC50 [7]: 41 µM
- IC50 (ASPC1): > 1 µM
- IC50 [8]: 15 µM
- IC50 [9]: > 50 µM
- IC50 (Ephrin type-A receptor 2): 5.2 µM
- IC50 [10]: 0.23 µM
- IC50 (MKN-45): 0.093 µM
- IC50 (HUVEC [11]): 6.7 µM
- IC50 (DU-145): > 1 µM
- IC50 (COLO 205): > 1 µM
- IC50 (Insulin receptor): > 50 µM
- IC50 (Calu-6): > 1 µM
- IC50 (CAPAN-1): > 1 µM
- IC50 [12]: > 50 µM

Source: ChEMBL document CHEMBL1156877, “Discovery of 6-benzyloxyquinolines as c-Met selective kinase inhibitors” (Bioorg Med Chem Lett, 2010)
